Screening data as filed in PubChem BioAssay.
Shown are actives, neighbours in structure and some others; about 3.7% of the full set was active somewhere.
KCNK9 inh: KCNK9 potassium channel inhibitors, primary screen, HEK293 cells, thallium flux; B-score at 10 µM; 1.2% of 310,000 active; AID 488922, 2010; FluxOR thallium flux fluorescence; hits give low values;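 active means ratio B-score over 3 SD below the library mean, with starting fluorescence within 5 SD of its mean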;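 further: negative B-score means less thallium flux so channel inhibition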
KCNQ1 act: potentiators or activators of KCNQ1 channel, primary screen, cell-based, thallium flux, high-throughput. B-score at 10 µM. CHO-K1 KCNQ1, thallium flux FluxOR fluorescence; hits give high values. 0.35% of 310,000 active. Potassium voltage-gated channel subfamily KQT member 1 (Homo sapiens), P51787;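 active means fluorescence ratio B-score, a plate-corrected score, at least three library SD, with initial intensity B-score within 5 SD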
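Material: CHO-K1 cells stably expressing KCNQ1. Medium: assay buffer for compound exposure, DMSO matched across wells. Reagent: K+/Tl+ depolarizing stimulus. Compound dosing: single-concentration screen. Times: 37 °C overnight plating, 90-min dark dye load, 20-min compound pretreatment. Technique: FluxOR Tl+ flux fluorescence.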
KCNQ1 block: inhibitors of human KCNQ1 channel, primary screen, cell-based, thallium flux, high-throughput; Potassium voltage-gated channel subfamily KQT member 1 (Homo sapiens), P51787; CHO-K1 KCNQ1, FluxOR thallium flux fluorescence; hits give high values; B-score at 10 µM; 1.3% of 310,000 active;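 active means compounds whose thallium flux B-score, printed positive for inhibition, exceeds three library SD while starting fluorescence stays within three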;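 further: channel opened by potassium depolarization with thallium stimulus after 20 min compound exposure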
KCNK3 inh: human KCNK3 channel inhibitors, primary screen, CHO cells, FluxOR thallium flux, B-score; Potassium channel subfamily K member 3 (Homo sapiens), O14649; B-score at 10 µM; FluxOR fluorescence; hits give low values; AID 602410, 2012; 0.84% of 340,000 active;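 active means B-score under library mean minus 4 SD, starting fluorescence ratio at most library mean plus 5 SD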;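 further: more negative B-score means stronger inhibition of thallium flux through KCNK3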
Kir21 block: inhibitors of mouse Kir2.1 inward-rectifier potassium channel; HEK293-Kir2.1, FluxOR thallium flux fluorescence; hits give low values; B-score at 10 µM; 0.85% of 310,000 active; AID 1672, 2009;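 active means fluorescence ratio B-score at or below minus 3 SD of library scores, with starting-brightness B-score within 2 SD, cut at about -4.2 in these data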;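 further: channel flux triggered by added potassium and thallium sulfate stimulus; B-score of peak minus minimum fluorescence over baseline after thallium stimulus; more negative B-score means stronger Kir2.1 block with less thallium influx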
Target sequence (P35561 whole entry, looked up): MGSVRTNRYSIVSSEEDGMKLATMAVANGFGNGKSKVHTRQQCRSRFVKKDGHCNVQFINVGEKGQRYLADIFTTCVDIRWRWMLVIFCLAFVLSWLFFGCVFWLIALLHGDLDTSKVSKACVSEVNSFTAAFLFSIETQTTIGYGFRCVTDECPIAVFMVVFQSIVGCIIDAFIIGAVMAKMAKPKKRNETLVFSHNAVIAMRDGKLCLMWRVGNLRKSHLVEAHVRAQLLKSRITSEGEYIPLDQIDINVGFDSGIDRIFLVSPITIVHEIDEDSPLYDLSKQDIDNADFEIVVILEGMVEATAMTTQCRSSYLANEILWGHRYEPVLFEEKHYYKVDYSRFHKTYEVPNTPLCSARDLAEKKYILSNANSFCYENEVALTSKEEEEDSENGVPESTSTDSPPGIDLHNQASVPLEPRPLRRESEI
hERG rescue: hERG rescue from dofetilide block, primary screen, cell-based, CHO-hERG, FluxOR thallium flux, dofetilide IC70. 0.51% of 310,000 active. Voltage-gated inwardly rectifying potassium channel KCNH2 (Homo sapiens), Q12809. dofetilide IC70 present. activation (rescue from dofetilide block), less the hit threshold, % at 10 µM;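 active means activation above the mean of controls blocked by dofetilide plus 5 SD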;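 further: thallium influx through hERG after potassium depolarization seen as dye fluorescence rise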
* hit, by the source's call; i = inactive; nt = no result given.

SMILES	KCNK9 inh	KCNQ1 act	KCNQ1 block	KCNK3 inh	Kir21 block	hERG rescue
CC(C)COc1cccc(-c2cc(C(=O)Nc3ccon3)c3ccccc3n2)c1	i	i	i	i	-1.12	-4.1
COc1ccc(CCN(C)C(=O)c2ccc(COc3ccccc3)o2)cc1OC	i	i	i	i	-5.76*	-10.9
Cc1ccc(OCC(=O)NNC(=S)NC(=O)c2ccc(Br)o2)c(C)c1	i	69*	i	i	-0.27	-9.3
Cc1cccc(NC(=O)Nc2ccc(Cl)cc2)n1	i	i	i	i	1.02	-9.1
CCc1cccc(CC)c1C(O)c1cccnc1 (centres undefined)	i	i	i	i	-4.62*	-6.2
CSCCC(NC(=O)c1ccccc1Br)C(=O)NNC(=O)C1COc2ccccc2O1 (centres undefined)	nt	nt	nt	i	nt	nt
C=CCSC1=C(C#N)C(c2ccccc2Cl)C(C(=O)c2cccs2)C(O)(C(F)(F)F)N1 (centres undefined)	i	i	10*	i	-1.72	-11.8
COc1ccc(CCNC(=O)CSc2nc(-c3ccco3)cc(C(F)(F)F)n2)cc1	i	i	i	i	-1.19	-2.1
Cc1cc(C)c(C)c(S(=O)(=O)N2CCN(C(=O)c3cc(S(=O)(=O)N4CCOCC4)ccc3F)CC2)c1C	nt	nt	nt	i	nt	nt
CC1CC(C)CN(C(=O)COC(=O)c2ccc3ccccc3n2)C1 (centres undefined)	nt	nt	nt	i	nt	nt
O=C(O)CSc1cc(C(F)(F)F)nc(-c2ccccn2)n1	i	i	i	i	0.63	39.5*
COCCNC(=O)CN(C(=O)CCC(=O)Nc1ccccn1)c1cc(C)ccc1C	i	i	i	i	-1.38	-9.5
Cc1sc(NC(=O)C2=COCCO2)nc1-c1ccc(Cl)cc1	i	i	i	i	-0.62	-12.7
COc1cccc(/C=C(/C(=O)OCC(=O)NC2CCCCCCC2)c2ccccc2)c1	-9.87*	i	10*	i	-1.08	-25.4
C=C(C)C(=O)OCC(=O)NCc1ccccc1	i	i	i	i	0.14	-9.8
Cc1ccc2nc(C3CCN(S(=O)(=O)c4ccc5ccccc5c4)CC3)[nH]c2c1	i	8*	i	i	-0.8	-5.2
Cc1nc2ccc(C(=O)N3c4ccccc4CC3C)cc2s1 (centres undefined)	i	i	i	i	-1.04	-10.2
O=C1CCCN1CCCNS(=O)(=O)c1cccc(F)c1	i	i	i	i	-1.34	4.9*
CS(=O)(=O)c1ccc(Cl)c(NC(=O)CNC(=O)c2ccc3c(c2)OCO3)c1	nt	nt	nt	i	nt	nt
C/C(=N\N=C(c1ccccc1)c1ccccc1)c1cccs1	i	i	6*	i	0.01	-12.1
COC(=O)c1cc2sccc2n1Cc1nc(-c2ccc(Cl)cc2)oc1C	i	i	i	i	1.25	-1.6
N#CCn1c(C2CCCCC2)nc2ccccc2c1=O	i	i	i	i	0.53	-2.3
CC(=O)NC(Cc1cccc(C)c1)C(=O)NC1CCN(C(=O)NCc2ccccc2)CC1 (centres undefined)	i	i	i	i	-1.25	-6.2
COCCCNC(=O)C(C#N)c1nc2ccccc2nc1N1CCCC1 (centres undefined)	i	i	i	i	0.61	-9.3
Cc1ccc(C)c(S(=O)(=O)NCC(=O)Nc2ccc3c(c2)OCO3)c1	i	i	i	i	-0.47	-3.0
SMILES	KCNK9 inh	KCNQ1 act	KCNQ1 block	KCNK3 inh	Kir21 block	hERG rescue
CCN(Cc1ccccc1)C(=O)c1ccc(C(=O)N(CC)Cc2ccccc2)cc1	i	i	i	i	-1.5	-9.3
CN(C)CCNC(=S)NC1CCCCC1	i	i	i	i	-1.41	-10.1
Cc1ccccc1OCC1Cc2c(nc(N)c(C#N)c2N)O1 (centres undefined)	nt	nt	nt	i	nt	nt
N#CC1=C(N)NC(SCC(=O)c2ccc(Cl)cc2)=C(C#N)C12CCCC2	i	i	7*	i	-1.64	-27.2
CCc1ccc(NC(=S)N(Cc2cccnc2)Cc2ccco2)cc1	i	i	i	i	-0.22	6.0*
N#Cc1ccc(CSc2nnc(Cc3cccs3)n2Cc2ccco2)cc1	i	i	i	i	-6.07*	-2.5
COc1ccc(/C(O)=C/c2nc3ccc(C(=O)NCCc4cccc(C)c4)cc3[nH]c2=O)cc1OC	-8.03*	i	i	i	0.51	-12.1
O=C(NCc1ccccn1)C1CCN(Cc2cccc(OCc3ccccc3)c2)CC1	i	8*	i	i	-0.14	-5.8
CSc1ccccc1OC1CCN(Cc2ccccc2)CC1	i	i	i	i	-12.7*	-5.0
CS(=O)(=O)N(Cc1ccccc1)c1ccc(C(=O)Nc2ccc(C(N)=O)cc2)cc1	i	i	i	i	2.69	45.5*
Oc1ccc2ccccc2c1N=Nc1ccccn1	-7.34*	i	i	i	-2.38	-6.1
CC(C)(C)c1cnnn1-c1ccc(NC(=O)c2ccc(Br)o2)cc1	-7.07*	i	i	i	-0.69	-9.1
C=CCn1c(SCc2ccc(C#N)cc2)nnc1-c1cccc(Cl)c1	i	i	i	i	-10.8*	-16.0
COc1cccc(CC2(CO)CCCN(Cc3cc4ccccc4[nH]3)C2)c1 (centres undefined)	i	i	i	i	-4.24*	-13.1
O=C(Cc1nc2ccccc2[nH]1)c1cccc([N+](=O)[O-])c1	i	i	8*	i	0.47	-16.5
O=C(COc1ccc(Br)cc1)NCCCN1CCCC1=O	nt	nt	nt	i	nt	nt
CC(=O)N1C(=O)c2cccc3cccc(c23)C(=O)N1C(C)=O	i	i	i	nt	0.35	-0.7
Cc1nnc(C)c2c(C)n(C(c3ccccc3)c3ccccc3)c(C)c12	i	i	i	i	-4.51*	-21.5
COc1cc(/C=C(/C#N)C(=O)Nc2ccccc2)c(Br)cc1OCc1ccc(C(=O)O)cc1	i	i	i	i	-1.15	-32.6
C/C(CCc1ccccc1)=N/NC(=O)C(=O)NCc1ccccc1	i	i	i	i	0.14	-11.1
